# Activity calls are given as the source filed them. The calls are words filed in the database; no cut-off is given here.
# Assays:
# [1] = target: Mu-type opioid receptor (Homo sapiens) (UniProt P35372); experiment: Displacement of [3H]DAMGO from human recombinant mu opioid receptor expressed in HEK293 cells assessed as remaining radioligand binding at 10 uM after 120 mins by scintillation counting method relative to control; format: cell-based
# [2] = Apparent intrinsic clearance in rat liver microsomes; format: ADME; conditions: read-out: CLH(app)
# [3] = target: C-C chemokine receptor type 2 (Homo sapiens) (UniProt P41597); experiment: Displacement of [125I]MCP-1 from human recombinant CCR2 expressed in HEK293 cells assessed as remaining radioligand binding at 10 uM after 60 mins by scintillation counting method relative to control; format: cell-based
# Sequence of C-C chemokine receptor type 2 (Homo sapiens) (P41597 whole entry, looked up): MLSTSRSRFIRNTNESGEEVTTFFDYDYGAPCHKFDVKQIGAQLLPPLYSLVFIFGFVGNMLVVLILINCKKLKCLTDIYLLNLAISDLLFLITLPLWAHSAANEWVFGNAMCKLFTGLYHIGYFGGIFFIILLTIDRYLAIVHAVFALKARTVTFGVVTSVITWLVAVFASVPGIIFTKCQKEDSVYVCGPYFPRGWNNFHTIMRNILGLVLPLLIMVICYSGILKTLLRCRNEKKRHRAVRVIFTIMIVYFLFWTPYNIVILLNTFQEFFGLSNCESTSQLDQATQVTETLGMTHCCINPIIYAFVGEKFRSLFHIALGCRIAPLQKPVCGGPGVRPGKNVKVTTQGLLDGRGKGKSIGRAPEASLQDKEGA
# [4] = target: Melanocortin receptor 4 (Homo sapiens) (UniProt P32245); experiment: Displacement of [125I]NDP-a-MSH from human recombinant MC4 receptor expressed in CHO cells assessed as remaining radioligand binding at 10 uM after 120 mins by scintillation counting method relative to control; format: cell-based
# [5] = target: Transient receptor potential cation channel subfamily A member 1 (Homo sapiens, UniProt O75762); experiment: Antagonist activity at human TRPA1 expressed in tetracycline-inducible T-REx expression system transfected CHO cells assessed as inhibition of AITC-induced Ca2+ influx preincubated for 2 mins followed by AITC addition measured for 2 mins by Fluo-4 dye based FLIPR assay; format: cell-based
# [6] = target: Sodium channel protein type 9 subunit alpha (Mus musculus) (UniProt Q62205); experiment: Inhibition of Nav1.7 in mouse DRG neurons at 10 uM relative to control
# [7] = Cmax in rat at 30 mg/kg, po; format: ADME, organism-based; design: dose 30 mg/kg, route oral; conditions: in vivo
# Summary of the method: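 Rat oral PK at 30 mg/kg (10 mg/kg for one analogue) in 1% Tween 80/2% HPMC/97% water with methanesulfonic acid, pH 2.2.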
# [8] = target: Cholecystokinin receptor type A (Homo sapiens) (UniProt P32238); experiment: Displacement of [125I]CCK-8s from human recombinant CCK1 receptor expressed in CHO cells assessed as remaining radioligand binding at 10 uM after 60 mins by scintillation counting method relative to control; format: cell-based
# Sequence of Cholecystokinin receptor type A (Homo sapiens) (P32238 whole entry): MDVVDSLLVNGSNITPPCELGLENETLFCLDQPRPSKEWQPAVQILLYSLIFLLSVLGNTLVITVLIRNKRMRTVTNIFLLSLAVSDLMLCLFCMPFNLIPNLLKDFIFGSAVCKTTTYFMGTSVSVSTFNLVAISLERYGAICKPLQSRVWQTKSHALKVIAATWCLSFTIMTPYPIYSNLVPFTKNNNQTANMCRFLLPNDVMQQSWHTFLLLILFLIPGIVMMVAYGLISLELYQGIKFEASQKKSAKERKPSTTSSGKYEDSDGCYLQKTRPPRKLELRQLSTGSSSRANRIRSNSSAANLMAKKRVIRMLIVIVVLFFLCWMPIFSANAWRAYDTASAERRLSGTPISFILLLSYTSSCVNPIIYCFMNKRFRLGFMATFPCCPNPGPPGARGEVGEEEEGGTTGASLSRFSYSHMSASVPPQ
# Rattus norvegicus [9] = experiment: In vivo inhibition of TRPA1 in Harlan Sprague-Dawley rat model of AITC-induced flinching assessed as unbound plasma concentration based IC90; format: functional
# Summary of the method: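 Rats were given vehicle (2% HPMC/1% Tween-80) or compound orally at 1, 3, 10 or 30 mg/kg. After 1 h, 0.1% AITC was injected into one left ventral hind paw, and nocifensive flinching was recorded over the first minute. Unbound plasma concentration was measured at 1 h, n = 8 per dose. In vivo IC50/IC90 came from the exposure–response relationship across individual animals.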
# Cytochrome P450 2D6 = Cytochrome P450 2D6 (Homo sapiens, UniProt P10635); experiment: Inhibition of CYP2D6 in human liver microsomes using dextromethorphan as substrate by LC-MS/MS analysis in presence of NADPH; format: ADME
# [10] = target: 5-hydroxytryptamine receptor 4 (Homo sapiens) (UniProt Q13639); experiment: Displacement of [3H]GR-113808 from human recombinant 5HT4E receptor expressed in CHO cells assessed as remaining radioligand binding at 10 uM after 60 mins by scintillation counting method relative to control; format: cell-based
# Sequence of 5-hydroxytryptamine receptor 4 (Homo sapiens) (Q13639 whole entry): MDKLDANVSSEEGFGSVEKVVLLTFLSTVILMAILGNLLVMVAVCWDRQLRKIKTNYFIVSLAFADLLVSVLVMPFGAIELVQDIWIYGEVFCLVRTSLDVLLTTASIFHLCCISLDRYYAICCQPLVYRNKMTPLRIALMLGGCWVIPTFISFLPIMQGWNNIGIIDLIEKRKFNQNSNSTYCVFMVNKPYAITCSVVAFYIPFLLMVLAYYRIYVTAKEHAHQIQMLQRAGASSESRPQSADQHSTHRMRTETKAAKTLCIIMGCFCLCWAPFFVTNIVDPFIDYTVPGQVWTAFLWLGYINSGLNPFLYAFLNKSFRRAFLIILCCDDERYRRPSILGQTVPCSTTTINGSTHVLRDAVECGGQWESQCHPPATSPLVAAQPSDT
# [11] = target: Transient receptor potential cation channel subfamily V member 1 (Homo sapiens, UniProt Q8NER1); experiment: Antagonist activity at human TRPV1 expressed in CHO cells assessed as inhibition of capsaicin-induced Ca2+ influx up to 10 uM preincubated for 2.5 mins followed by capsaicin addition measured for 1 min by luminescence assay; format: cell-based
# Sequence of Transient receptor potential cation channel subfamily V member 1 (Q8NER1 whole entry): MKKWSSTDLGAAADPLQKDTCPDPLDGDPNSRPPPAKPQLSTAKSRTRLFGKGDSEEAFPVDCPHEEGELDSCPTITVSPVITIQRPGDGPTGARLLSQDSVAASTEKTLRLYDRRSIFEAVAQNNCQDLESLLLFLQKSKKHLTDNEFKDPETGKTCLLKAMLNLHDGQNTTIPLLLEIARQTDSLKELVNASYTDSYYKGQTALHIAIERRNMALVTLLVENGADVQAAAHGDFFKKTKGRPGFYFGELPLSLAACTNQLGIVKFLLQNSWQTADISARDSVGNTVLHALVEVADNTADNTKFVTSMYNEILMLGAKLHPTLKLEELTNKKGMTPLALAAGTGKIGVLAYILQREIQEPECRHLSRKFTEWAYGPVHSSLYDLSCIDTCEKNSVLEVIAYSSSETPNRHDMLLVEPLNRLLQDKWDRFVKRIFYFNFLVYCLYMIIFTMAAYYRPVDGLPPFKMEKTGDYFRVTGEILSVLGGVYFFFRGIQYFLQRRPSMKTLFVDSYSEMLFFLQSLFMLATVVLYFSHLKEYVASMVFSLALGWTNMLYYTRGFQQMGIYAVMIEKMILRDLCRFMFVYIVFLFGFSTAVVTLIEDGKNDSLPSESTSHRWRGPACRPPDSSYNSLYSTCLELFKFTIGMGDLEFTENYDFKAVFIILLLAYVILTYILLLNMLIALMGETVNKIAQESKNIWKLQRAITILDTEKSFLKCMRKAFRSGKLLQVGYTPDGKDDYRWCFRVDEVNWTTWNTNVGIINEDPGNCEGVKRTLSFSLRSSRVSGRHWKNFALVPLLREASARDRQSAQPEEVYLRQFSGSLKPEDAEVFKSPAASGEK
# [12] = Ratio of unbound plasma concentration in Harlan Sprague-Dawley rat model of AITC-induced flinching at 10 mg/kg, po to IC50 for rat TRPA1 expressed in tetracycline-inducible T-REx expression system transfected CHO cells by 45Ca2+ uptake assay; format: ADME, organism-based; conditions: in vivo
# Summary of the method: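 Rats dosed orally at 1, 3, 10 or 30 mg/kg in 2% HPMC/1% Tween-80 vehicle. After 1 h, unbound plasma concentration measured (n = 8 per dose), intraplantar AITC (0.1%) given and flinching scored over the first minute. Unbound concentration divided by in vitro rat TRPA1 45Ca2+ IC50.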
# [13] = Tmax in rat at 30 mg/kg, po; format: ADME, organism-based; conditions: in vivo
# Summary of the method: (§1)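 Rats dosed orally at 30 mg/kg, or 10 mg/kg for one analogue, in 1% Tween 80/2% HPMC/97% water with methanesulfonic acid, pH 2.2.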
# [14] = Oral bioavailability in rat at 30 mg/kg; format: ADME, organism-based; conditions: in vivo; summary of the method: as §1
# [15] = target: Transient receptor potential cation channel subfamily A member 1 (Rattus norvegicus, UniProt Q6RI86); experiment: Antagonist activity at rat TRPA1 expressed in tetracycline-inducible T-REx expression system transfected CHO cells assessed as inhibition of methylglyoxal-induced 45Ca2+ uptake preincubated for 10 mins followed by methylglyoxal addition measured after 3 mins by TopCount microplate scintillator counting method; format: cell-based
# Sequence of Transient receptor potential cation channel subfamily A member 1 (Rattus norvegicus, UniProt Q6RI86) (Q6RI86 whole entry): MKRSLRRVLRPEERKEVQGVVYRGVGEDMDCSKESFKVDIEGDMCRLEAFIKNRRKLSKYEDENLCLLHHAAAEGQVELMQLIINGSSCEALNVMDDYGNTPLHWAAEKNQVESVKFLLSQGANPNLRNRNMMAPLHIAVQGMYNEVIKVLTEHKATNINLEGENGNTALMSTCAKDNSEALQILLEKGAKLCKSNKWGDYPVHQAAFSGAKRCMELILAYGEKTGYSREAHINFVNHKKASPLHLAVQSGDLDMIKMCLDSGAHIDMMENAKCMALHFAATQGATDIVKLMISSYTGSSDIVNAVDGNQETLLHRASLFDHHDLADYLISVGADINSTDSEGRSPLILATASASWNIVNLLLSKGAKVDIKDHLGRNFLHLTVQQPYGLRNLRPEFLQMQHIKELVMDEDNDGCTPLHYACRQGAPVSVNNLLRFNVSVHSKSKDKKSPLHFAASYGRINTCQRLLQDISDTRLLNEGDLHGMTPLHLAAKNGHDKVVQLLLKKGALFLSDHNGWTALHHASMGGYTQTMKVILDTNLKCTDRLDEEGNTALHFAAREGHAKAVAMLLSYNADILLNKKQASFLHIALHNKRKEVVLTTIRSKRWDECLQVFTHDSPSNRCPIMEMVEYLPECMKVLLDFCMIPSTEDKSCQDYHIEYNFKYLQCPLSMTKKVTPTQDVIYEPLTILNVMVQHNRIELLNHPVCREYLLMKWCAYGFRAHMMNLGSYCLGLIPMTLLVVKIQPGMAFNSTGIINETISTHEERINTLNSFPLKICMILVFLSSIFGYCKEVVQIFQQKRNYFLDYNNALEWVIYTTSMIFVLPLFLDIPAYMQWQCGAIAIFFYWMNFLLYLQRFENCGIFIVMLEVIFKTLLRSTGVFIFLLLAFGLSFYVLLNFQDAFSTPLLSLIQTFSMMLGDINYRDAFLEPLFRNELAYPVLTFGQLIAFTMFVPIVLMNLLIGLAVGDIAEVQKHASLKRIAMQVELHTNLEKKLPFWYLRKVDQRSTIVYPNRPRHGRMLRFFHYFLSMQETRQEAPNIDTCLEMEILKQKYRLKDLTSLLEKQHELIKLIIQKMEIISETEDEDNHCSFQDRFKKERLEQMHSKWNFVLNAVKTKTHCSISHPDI
# Summary of the method: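 Compound given 10 min at RT in HBSS/1 mM HEPES/0.1 mg/mL BSA, final 2.0 nM–40 μM (1:3 steps); then methylglyoxal (final 2.74 mM) plus 45Ca2+ (final 10 μCi/mL) in Ham's F-12/15 mM HEPES/0.1% BSA, 3 min at RT. Cells washed three times, then scintillation counted. MG uptake = 100%, no-agonist buffer = 0%. Four-parameter fit gives IC50.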
# Rattus norvegicus [16] = species on record: Rattus norvegicus; experiment: Displacement of [3H]PK-11195 from benzodiazepine receptor in rat heart assessed as remaining radioligand binding at 10 uM after 15 mins by scintillation counting method relative to control
# [17] = Solubility of compound in simulated intestinal fluid; format: ADME
# [18] = target: Sodium-dependent noradrenaline transporter (Homo sapiens) (UniProt P23975); experiment: Displacement of [3H]nisoxetine from human recombinant norepinephrine transporter expressed in CHO cells assessed as remaining radioligand binding at 10 uM after 120 mins by scintillation counting method relative to control; format: cell-based
# Sequence of Sodium-dependent noradrenaline transporter (Homo sapiens) (P23975 whole entry): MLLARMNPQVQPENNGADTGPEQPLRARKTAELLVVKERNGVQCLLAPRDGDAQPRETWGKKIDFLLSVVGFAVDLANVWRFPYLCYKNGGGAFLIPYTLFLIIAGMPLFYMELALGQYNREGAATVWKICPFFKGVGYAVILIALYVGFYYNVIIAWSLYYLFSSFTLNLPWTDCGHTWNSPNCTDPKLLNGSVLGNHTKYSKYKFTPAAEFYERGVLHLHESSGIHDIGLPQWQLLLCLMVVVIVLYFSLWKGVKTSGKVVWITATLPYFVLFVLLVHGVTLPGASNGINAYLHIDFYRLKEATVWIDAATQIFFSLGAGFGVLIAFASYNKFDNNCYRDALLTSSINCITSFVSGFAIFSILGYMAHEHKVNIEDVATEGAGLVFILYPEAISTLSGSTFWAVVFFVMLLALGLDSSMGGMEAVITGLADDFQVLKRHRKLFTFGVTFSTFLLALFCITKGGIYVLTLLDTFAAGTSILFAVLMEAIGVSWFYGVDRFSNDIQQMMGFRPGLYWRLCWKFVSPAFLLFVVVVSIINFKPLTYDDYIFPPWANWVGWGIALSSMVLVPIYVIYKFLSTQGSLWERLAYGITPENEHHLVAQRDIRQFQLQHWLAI
# [19] = target: Transient receptor potential cation channel subfamily V member 1 (Rattus norvegicus) (UniProt O35433); experiment: Antagonist activity at rat TRPV1 assessed as inhibition of capsaicin-induced Ca2+ influx up to 10 uM preincubated for 2.5 mins followed by capsaicin addition measured for 1 min by luminescence assay
# Sequence of Transient receptor potential cation channel subfamily V member 1 (Rattus norvegicus) (O35433 whole entry): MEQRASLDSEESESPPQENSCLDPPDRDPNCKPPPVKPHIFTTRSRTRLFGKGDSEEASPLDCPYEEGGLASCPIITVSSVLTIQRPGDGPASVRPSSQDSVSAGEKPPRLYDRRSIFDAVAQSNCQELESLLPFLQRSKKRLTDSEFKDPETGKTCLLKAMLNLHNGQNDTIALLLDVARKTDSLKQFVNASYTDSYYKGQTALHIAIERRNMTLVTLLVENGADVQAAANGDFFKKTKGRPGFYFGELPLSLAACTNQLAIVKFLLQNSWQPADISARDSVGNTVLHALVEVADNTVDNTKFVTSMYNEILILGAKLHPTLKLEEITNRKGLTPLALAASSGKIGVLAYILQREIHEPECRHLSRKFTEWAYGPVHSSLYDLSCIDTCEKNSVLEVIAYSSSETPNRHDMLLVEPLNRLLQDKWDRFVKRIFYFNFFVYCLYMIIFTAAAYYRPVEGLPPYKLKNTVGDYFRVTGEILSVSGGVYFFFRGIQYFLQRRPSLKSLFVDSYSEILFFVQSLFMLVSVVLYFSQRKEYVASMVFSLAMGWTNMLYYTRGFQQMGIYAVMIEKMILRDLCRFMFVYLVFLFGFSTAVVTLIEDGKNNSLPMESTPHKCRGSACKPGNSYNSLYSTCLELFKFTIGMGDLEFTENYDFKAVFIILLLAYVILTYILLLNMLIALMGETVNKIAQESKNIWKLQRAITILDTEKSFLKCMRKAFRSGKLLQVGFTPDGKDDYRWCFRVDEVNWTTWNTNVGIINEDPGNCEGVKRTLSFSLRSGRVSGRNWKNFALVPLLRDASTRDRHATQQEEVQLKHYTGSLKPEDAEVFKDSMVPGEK
# [20] = target: C-X-C chemokine receptor type 2 (Homo sapiens) (UniProt P25025); experiment: Displacement of [125I]IL-8 from human recombinant CXCR2 expressed in HEK293 cells assessed as remaining radioligand binding at 10 uM after 60 mins by scintillation counting method relative to control; format: cell-based
# Sequence of C-X-C chemokine receptor type 2 (Homo sapiens) (P25025 whole entry): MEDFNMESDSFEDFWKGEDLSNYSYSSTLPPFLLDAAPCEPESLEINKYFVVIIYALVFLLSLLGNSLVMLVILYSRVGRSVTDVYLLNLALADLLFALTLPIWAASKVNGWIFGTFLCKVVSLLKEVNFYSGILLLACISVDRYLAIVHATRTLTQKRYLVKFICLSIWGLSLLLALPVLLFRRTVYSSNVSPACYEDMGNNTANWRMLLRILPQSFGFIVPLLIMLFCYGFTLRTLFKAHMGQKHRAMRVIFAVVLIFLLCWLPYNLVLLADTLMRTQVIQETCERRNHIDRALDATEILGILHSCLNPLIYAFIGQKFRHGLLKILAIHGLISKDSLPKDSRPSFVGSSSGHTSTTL
# [21] = target: Somatostatin receptor type 4 (Homo sapiens) (UniProt P31391); experiment: Displacement of [125I]Tyr11-somatostatin-14 from human recombinant SST4 receptor expressed in CHO cells assessed as remaining radioligand binding at 10 uM after 120 mins by scintillation counting method relative to control; format: cell-based
# Rattus norvegicus [22] = experiment: fCmax in rat at 30 mg/kg, po; format: ADME, organism-based; conditions: in vivo; summary of the method: as §1
# [23] = target: D(1A) dopamine receptor (Homo sapiens) (UniProt P21728); experiment: Displacement of [3H]SCH-23390 from human recombinant dopamine D1 receptor expressed in CHO cells assessed as remaining radioligand binding at 10 uM after 60 mins by scintillation counting method relative to control; format: cell-based
compound,measurement,setting,value
Cn1cnc2ncn(Cc3nc(CCc4ccc(Cl)cc4)no3)c(=O)c21,Activity,[1],> 77%
same,microsomal CLint,[2],41 µL/min/mg
same,Activity,[3],> 77%
same,Activity,[4],> 77%
same,IC50,[5],0.02 µM
same,inhibition,[6],10%
same,Cmax,[7],7.5 µM
same,Activity,[8],> 77%
same,IC90,Rattus norvegicus [9],1.7 µM
same,IC50,Cytochrome P450 2D6,> 27 µM
same,Activity,[10],> 77%
same,inhibition,[11],inactive
same,Ratio,[12],8.2
same,Tmax,[13],48 min
same,bioavailability,[14],60%
same,IC50,[15],0.019 µM
same,Activity,Rattus norvegicus [16],> 77%
same,solubility,[17],248 µM
same,Activity,[18],> 77%
same,inhibition,[19],inactive
same,Activity,[20],> 77%
same,Activity,[21],> 77%
same,fCmax,Rattus norvegicus [22],2.2 µM
same,Activity,[23],> 77%

# — ChEMBL document CHEMBL3784976 (J Med Chem, 2016)
